Source: ChEMBL document CHEMBL2380222, “Arylsulfonamide pyrimidines as VLA-4 antagonists” (Bioorg Med Chem Lett, 2013)
One block for each compound: values may come before it. Active and inactive are the calls of the source. The calls are words filed in the database; no cut-off is given here.

What was measured:
[1] = target: Integrin alpha-V/beta-1 (Homo sapiens, UniProt P05556+P06756); experiment: Inhibition of integrin alphaVbeta1 (unknown origin) binding to mouse OPN-HIS after 30 mins by fibronectin mediated cell adhesion assay; type: protein-complex assay
Sequence of Integrin alpha-V/beta-1 (P05556 21-798 limits assumed): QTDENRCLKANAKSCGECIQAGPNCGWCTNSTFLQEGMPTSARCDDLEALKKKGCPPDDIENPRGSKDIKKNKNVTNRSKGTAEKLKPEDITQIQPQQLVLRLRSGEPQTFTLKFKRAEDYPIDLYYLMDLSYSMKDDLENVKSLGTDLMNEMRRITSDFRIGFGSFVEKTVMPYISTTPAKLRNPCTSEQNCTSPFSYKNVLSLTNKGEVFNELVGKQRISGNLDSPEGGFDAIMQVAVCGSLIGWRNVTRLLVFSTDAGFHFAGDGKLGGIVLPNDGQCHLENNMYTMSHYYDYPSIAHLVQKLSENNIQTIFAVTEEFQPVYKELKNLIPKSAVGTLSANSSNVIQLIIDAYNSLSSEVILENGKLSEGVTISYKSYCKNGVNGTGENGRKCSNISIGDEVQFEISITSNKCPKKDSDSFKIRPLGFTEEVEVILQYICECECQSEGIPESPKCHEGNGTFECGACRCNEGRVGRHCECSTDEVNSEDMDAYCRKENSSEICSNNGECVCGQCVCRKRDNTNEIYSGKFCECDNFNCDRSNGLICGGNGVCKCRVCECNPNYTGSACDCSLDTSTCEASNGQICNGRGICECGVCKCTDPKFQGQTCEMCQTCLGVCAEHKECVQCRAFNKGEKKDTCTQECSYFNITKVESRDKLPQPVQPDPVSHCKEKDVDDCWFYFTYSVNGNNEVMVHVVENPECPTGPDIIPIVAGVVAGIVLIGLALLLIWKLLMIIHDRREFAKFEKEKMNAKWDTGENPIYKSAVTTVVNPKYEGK
Sequence of Integrin alpha-V/beta-1 (P06756 31-889 limits assumed): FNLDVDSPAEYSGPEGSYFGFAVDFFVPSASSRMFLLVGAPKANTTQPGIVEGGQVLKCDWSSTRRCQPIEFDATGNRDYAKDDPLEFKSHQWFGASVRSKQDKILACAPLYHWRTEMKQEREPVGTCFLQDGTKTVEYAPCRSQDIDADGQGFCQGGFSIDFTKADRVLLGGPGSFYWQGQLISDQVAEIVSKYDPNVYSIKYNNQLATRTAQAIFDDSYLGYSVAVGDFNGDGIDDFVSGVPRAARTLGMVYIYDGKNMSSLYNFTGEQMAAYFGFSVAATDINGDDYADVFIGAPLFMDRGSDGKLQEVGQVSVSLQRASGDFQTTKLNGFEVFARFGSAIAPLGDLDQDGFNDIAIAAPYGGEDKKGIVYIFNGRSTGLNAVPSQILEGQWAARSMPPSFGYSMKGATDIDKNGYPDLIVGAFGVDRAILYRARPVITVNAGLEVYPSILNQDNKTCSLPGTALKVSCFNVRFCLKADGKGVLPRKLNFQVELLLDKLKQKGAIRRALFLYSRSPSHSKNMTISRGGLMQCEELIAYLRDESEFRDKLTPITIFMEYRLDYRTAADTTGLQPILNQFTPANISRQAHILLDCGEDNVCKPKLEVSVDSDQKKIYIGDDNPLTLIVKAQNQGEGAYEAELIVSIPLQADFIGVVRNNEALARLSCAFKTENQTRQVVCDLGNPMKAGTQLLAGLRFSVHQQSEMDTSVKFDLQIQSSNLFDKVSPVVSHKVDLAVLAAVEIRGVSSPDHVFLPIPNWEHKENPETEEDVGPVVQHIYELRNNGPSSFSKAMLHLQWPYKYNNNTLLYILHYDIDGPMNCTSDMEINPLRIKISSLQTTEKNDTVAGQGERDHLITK
Sequence of Integrin alpha-V/beta-1 (P06756 891-1048 limits assumed): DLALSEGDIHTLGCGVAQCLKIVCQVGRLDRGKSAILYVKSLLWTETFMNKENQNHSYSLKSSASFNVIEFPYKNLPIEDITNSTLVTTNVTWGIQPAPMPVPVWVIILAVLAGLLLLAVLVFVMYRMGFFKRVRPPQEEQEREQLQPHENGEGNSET

[2] = test system: Rattus norvegicus; experiment: Antiarthritic activity in Lewis rat collagen induced arthritis model assessed as AUC for ankle swelling at 10 to 30 mg/kg, po bid for 21 days; type: functional, organism-based
In short: (§1)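 Female Lewis rats developing type II collagen arthritis were dosed prophylactically by oral gavage, bid, at 3, 10 or 30 mg/kg for 21 days. A separate arm received methotrexate 0.05 mg/kg po qd, alone or combined. Read-outs were ankle caliper measurements as AUC, terminal hind paw weights, body weight and ankle/knee histology. Only animals with definite clinical and histopathologic disease were analysed.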

[3] = Inhibition of VLA-4 in rat serum binding to VCAM-1 in human Jurkat TM cells after 30 mins by fibronectin mediated cell adhesion assay; type: cell-based; conditions: 0.5 h
In short: (§2)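 Cells were preincubated 30 min on wet ice with anti-α5 (5 µg/ml) and a compound dose–response, then allowed to bind 35 min at 37 °C, 5% CO2 to human plasma fibronectin-coated wells. Wells were washed 3× and read by fluorescence to give IC50.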

[4] = test system: Rattus norvegicus; experiment: Antiarthritic activity in Lewis rat collagen induced arthritis model assessed as final paw weight at 3 mg/kg, po bid for 21 days; type: functional, organism-based; set-up: dose 3 mg/kg; in short: as §1
[5] = target: Integrin alpha-L/beta-2 (LFA-1) (Homo sapiens, UniProt P05107+P20701); experiment: Inhibition of integrin alphaLbeta2 (unknown origin) binding to ICAM in human 8866 cells after 30 mins by ICAM mediated cell adhesion assay
Sequence of Integrin alpha-L/beta-2 (LFA-1) (P20701 whole entry): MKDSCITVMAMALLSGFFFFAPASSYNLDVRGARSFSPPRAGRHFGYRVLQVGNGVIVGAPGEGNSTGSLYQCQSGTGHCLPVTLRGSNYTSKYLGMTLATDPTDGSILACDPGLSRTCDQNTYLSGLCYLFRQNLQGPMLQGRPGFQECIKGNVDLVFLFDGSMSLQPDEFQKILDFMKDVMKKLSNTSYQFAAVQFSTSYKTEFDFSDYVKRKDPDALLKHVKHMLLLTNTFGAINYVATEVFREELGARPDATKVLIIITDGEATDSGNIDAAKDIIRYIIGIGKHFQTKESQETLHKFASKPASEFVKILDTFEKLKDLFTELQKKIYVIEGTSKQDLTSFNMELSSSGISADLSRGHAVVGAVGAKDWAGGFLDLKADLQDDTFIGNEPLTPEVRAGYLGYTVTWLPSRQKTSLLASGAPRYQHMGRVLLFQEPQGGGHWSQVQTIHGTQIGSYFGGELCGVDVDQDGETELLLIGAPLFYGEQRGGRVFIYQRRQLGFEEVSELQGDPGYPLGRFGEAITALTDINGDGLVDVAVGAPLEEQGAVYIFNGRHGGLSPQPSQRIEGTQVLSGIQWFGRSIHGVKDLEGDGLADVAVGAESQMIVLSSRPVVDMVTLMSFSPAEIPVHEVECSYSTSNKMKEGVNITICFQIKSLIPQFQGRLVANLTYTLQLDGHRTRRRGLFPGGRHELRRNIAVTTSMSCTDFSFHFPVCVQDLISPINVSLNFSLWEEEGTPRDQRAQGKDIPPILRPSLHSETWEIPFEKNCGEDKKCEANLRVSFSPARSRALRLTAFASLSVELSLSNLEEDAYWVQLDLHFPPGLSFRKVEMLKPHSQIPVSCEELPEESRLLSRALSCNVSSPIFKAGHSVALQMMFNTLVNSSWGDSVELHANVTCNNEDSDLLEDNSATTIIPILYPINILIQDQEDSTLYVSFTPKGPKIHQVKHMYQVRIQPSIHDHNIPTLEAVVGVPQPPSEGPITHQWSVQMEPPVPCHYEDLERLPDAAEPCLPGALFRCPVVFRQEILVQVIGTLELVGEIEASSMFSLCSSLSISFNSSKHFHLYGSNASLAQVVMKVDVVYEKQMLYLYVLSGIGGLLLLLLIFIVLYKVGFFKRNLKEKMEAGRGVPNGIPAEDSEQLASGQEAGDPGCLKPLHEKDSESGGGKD
Sequence of Integrin alpha-L/beta-2 (LFA-1) (P05107 whole entry): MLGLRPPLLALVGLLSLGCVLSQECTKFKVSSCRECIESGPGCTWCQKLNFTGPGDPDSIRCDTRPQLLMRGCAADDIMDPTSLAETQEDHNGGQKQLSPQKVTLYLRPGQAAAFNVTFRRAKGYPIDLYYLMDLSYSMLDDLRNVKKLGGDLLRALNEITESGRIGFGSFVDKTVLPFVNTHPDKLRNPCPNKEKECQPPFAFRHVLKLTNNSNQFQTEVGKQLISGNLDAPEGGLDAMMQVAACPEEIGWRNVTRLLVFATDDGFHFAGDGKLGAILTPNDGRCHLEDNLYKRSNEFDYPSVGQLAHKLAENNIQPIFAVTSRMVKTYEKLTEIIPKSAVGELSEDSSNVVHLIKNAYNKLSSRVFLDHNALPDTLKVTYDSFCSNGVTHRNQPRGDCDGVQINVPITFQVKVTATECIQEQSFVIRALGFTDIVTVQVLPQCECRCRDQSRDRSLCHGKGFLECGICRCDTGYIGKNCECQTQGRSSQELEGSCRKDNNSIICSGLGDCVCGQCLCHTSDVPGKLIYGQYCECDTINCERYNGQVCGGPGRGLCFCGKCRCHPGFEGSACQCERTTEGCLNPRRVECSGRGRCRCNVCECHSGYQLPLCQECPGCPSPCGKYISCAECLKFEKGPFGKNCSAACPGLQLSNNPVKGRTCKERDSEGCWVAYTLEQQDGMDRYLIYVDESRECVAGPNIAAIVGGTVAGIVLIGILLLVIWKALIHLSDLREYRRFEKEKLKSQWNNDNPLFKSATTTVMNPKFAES

[6] = AUC in iv dosed Sprague-Dawley rat; type: ADME, organism-based; conditions: plasma
[7] = test system: Rattus norvegicus; experiment: Antirheumatic activity in Lewis rat collagen induced arthritis model assessed as ankle histology at 3 to 30 mg/kg, po bid for 21 days; type: functional, organism-based; in short: as §1
[8] = target: Integrin alpha-5/beta-1 (Homo sapiens, UniProt P05556+P08648); experiment: Inhibition of integrin alpha5beta1 (unknown origin) binding to fibronectin in human THP1 cells after 30 mins by fibronectin mediated cell adhesion assay
Sequence of Integrin alpha-5/beta-1 (P05556 21-798 limits assumed): as the sequence (P05556 21-798 limits assumed) above
Sequence of Integrin alpha-5/beta-1 (P08648 42-894 limits assumed): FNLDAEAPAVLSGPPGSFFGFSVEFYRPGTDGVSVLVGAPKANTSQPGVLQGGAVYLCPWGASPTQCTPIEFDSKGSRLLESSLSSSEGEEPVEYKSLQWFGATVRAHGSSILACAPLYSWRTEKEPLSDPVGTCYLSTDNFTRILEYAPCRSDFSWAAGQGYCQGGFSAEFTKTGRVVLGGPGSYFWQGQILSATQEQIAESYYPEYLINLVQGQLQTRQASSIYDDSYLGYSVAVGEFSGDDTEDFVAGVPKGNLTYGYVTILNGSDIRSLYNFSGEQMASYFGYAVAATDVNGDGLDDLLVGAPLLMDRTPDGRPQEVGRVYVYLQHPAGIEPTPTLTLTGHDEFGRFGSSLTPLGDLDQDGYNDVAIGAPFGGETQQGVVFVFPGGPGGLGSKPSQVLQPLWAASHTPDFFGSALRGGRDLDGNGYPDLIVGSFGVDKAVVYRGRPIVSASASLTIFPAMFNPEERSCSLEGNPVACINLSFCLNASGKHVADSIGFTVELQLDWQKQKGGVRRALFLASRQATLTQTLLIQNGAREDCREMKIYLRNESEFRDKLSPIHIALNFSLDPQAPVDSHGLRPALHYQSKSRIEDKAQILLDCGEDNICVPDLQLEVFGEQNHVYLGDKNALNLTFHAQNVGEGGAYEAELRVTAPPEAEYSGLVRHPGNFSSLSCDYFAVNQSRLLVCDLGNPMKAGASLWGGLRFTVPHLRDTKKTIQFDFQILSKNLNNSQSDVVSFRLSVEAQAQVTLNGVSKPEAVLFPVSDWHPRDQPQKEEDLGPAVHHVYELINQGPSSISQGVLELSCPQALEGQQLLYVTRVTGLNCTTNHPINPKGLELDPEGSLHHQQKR
Sequence of Integrin alpha-5/beta-1 (P08648 895-1049 limits assumed): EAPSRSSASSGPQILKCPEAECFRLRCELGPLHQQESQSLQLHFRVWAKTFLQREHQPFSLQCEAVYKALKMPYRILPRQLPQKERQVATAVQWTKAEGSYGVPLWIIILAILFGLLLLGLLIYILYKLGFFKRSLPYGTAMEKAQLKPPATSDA

[9] = Oral bioavailability in Sprague-Dawley rat; type: ADME, organism-based; conditions: in vivo
[10] = test system: Rattus norvegicus; experiment: Antiarthritic activity in Lewis rat collagen induced arthritis model assessed as cartilage destruction at 3 to 30 mg/kg, po bid for 21 days; type: functional, organism-based; in short: as §1
[11] = Inhibition of VLA-4 in mouse serum binding to VCAM-1 in human Jurkat TM cells after 30 mins by fibronectin mediated cell adhesion assay; type: cell-based; conditions: 0.5 h
[12] = test system: Mus musculus; experiment: Inhibition of Eos influx in Black/6 mouse acute pulmonary cellular influx model at 1 mg/kg, po bid administered 1hr prior and 12 hrs post ova/alum challenge on day 28 and 29 relative to vehicle-treated control; type: functional
In short: (§3)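 Female Black/6 mice were sensitized i.p. with ova/alum on day 1, boosted on day 14 and challenged with aerosolized ova and alum on days 28 and 29. Dosing was oral gavage (5 ml/kg) twice daily on days 28–29, 1 h before and 12 h after challenge. Reference anti-α4 antibody PS/2 was given iv at 10 mg/kg, 2 h before the first challenge. Bronchoalveolar lavage eosinophils were counted on day 30 (48 h after the first challenge) as % inhibition.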

[13] = test system: Rattus norvegicus; experiment: Antirheumatic activity in Lewis rat collagen induced arthritis model assessed as ankle histology at 0.05 mg/kg, po bid for 21 days; type: functional, organism-based; set-up: dose 0.05 mg/kg
[14] = test system: Mus musculus; experiment: Inhibition of Eos influx in Black/6 mouse acute pulmonary cellular influx model at 1 mg/kg, po bid administered 1hr prior and 12 hrs post ova/alum challenge on day 28 and 29 relative to alpha4 antibody PS/2; type: functional; in short: as §3
[15] = Inhibition of VLA-4 binding to VCAM-1 in human Jurkat TM cells after 30 mins by fibronectin mediated cell adhesion assay using BSA; type: cell-based
In short: as §2, with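 “Calcein-labelled Jurkat TM cells (10^5/well) in Hepes 20 mM, NaCl 140 mM, CaCl2 1 mM, MgCl2 1 mM, 0.3% BSA with activating anti-α4 TS2/16. Cells” for “Cells”, “bound” for “allowed to bind”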

[16] = Inhibition of VLA-4 in human serum binding to VCAM-1 in human Jurkat TM cells after 30 mins by fibronectin mediated cell adhesion assay; type: cell-based; conditions: 0.5 h; in short: as §2
[17] = test system: Rattus norvegicus; experiment: Antiarthritic activity in Lewis rat collagen induced arthritis model assessed as inhibition of AUC for ankle swelling at 3 mg/kg, po bid for 21 days; type: functional; conditions: 504 h, read-out: INH; in short: as §1
[18] = test system: Cavia porcellus; experiment: Antiinflammatory activity in guinea pig at 30 to 300 mg/kg, po bid for 12 days; type: functional, organism-based
In short: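 Guinea pig EAE: animals were immunized, and only those with established disease (clinical score >0) were randomized at 16–18 days post-immunization. Oral dosing was bid for 12 days at 30 or 300 mg/kg. Natalizumab was given every other day as comparator. The read-out was clinical score over the treatment period.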

[19] = AUC in po dosed Sprague-Dawley rat; type: ADME, organism-based; conditions: plasma
[20] = test system: Rattus norvegicus; experiment: Antiarthritic activity in Lewis rat collagen induced arthritis model at 3 to 30 mg/kg, po bid for 21 days; type: functional, organism-based; in short: as §1
[21] = test system: Mus musculus; experiment: Inhibition of Eos influx in Black/6 mouse acute pulmonary cellular influx model at 3 mg/kg, po bid administered 1hr prior and 12 hrs post ova/alum challenge on day 28 and 29 relative to PS/2; type: functional
In short: (§4)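 Female Black/6 mice were sensitized i.p. with ova/alum on day 1, boosted on day 14, and challenged with aerosolized ova on days 28 and 29. Compound was given by oral gavage (5 ml/kg) twice daily on days 28–29, 1 h before and 12 h after challenge. BAL was collected on day 30, 48 h after the first challenge. Eosinophil influx was reported as % inhibition against vehicle or against PS/2 (anti-α4, 10 mg/kg iv, 2 h before first challenge).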

[22] = test system: Mus musculus; experiment: Inhibition of Eos influx in Black/6 mouse acute pulmonary cellular influx model at 3 mg/kg, po bid administered 1hr prior and 12 hrs post ova/alum challenge on day 28 and 29 relative to vehicle-treated control; type: functional; in short: as §4
[23] = Plasma concentration in po dosed Sprague-Dawley rat after 12 hrs; type: ADME, organism-based
[24] = test system: Rattus norvegicus; experiment: Antiarthritic activity in Lewis rat collagen induced arthritis model assessed as bone resorbtion at 3 to 30 mg/kg, po bid for 21 days; type: functional, organism-based; in short: as §1
[25] = test system: Rattus norvegicus; experiment: Antiarthritic activity in Lewis rat collagen induced arthritis model assessed as final paw weight at 10 to 30 mg/kg, po bid for 21 days; type: functional, organism-based; in short: as §1
[26] = Inhibition of VLA-4 (unknown origin) binding to VCAM-1 in human Jurkat TM cells after 30 mins by fibronectin mediated cell adhesion assay; type: cell-based
In short: as §2, with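 “Calcein-labelled Jurkat TM cells (10^5/well) in Hepes 20 mM, NaCl 140 mM, CaCl2 1 mM, MgCl2 1 mM, 0.3% BSA with activating anti-α4 TS2/16. Cells” for “Cells”, “bound” for “allowed to bind”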

[27] = Plasma concentration in po dosed Sprague-Dawley rat after 6 hrs; type: ADME, organism-based

IC50 [1]: 500 nM
IC50 [3]: 1900 nM
IC50 [5]: > 30000 nM
AUC [6]: 156000 ng·h/mL
IC50 [8]: > 30000 nM
bioavailability [9]: 56%
IC50 [11]: 36 nM
IC50 [15]: 9 nM
IC50 [16]: 4600 nM
AUC [19]: 88000 ng·h/mL
concentration at 12 h [23]: 1310 ng/mL
IC50 [26]: 8 nM
SMILES: C#CCN(c1cnc(N(CC)CC)nc1N[C@@H](Cc1ccc(OC(=O)N2CCCC2)cc1)C(=O)O)S(=O)(=O)c1ccc(F)cc1
Activity [2]: Active
Activity [4]: Active
Activity [7]: Active
Activity [10]: Active
inhibition in vivo at 1 mg/kg [12]: 0%
Activity [13]: Active
inhibition in vivo at 1 mg/kg [14]: 0%
inhibition in vivo at 3 mg/kg [17]: 15%
Activity [18]: Active
Activity [20]: Active
inhibition in vivo at 3 mg/kg [21]: 74%
inhibition in vivo at 3 mg/kg [22]: 41%
Activity [24]: Active
Activity [25]: Active

SMILES: CCN(CC)c1ncc(N(C(C)C)S(=O)(=O)c2ccc(F)c(F)c2)c(N[C@@H](Cc2ccc(OC(=O)N(C)C)cc2)C(=O)O)n1
IC50 [26]: 7 nM

SMILES: CCN(CC)c1ncc(N(CC)S(=O)(=O)c2ccc(Cl)cc2)c(N[C@@H](Cc2ccc(OC(=O)N(C)C)cc2)C(=O)O)n1
AUC [6]: 17000 ng·h/mL
bioavailability [9]: 33%
AUC [19]: 5100 ng·h/mL
concentration at 12 h [23]: 12 ng/mL
IC50 [26]: 7 nM

AUC [6]: 110000 ng·h/mL
bioavailability [9]: 31%
AUC [19]: 34000 ng·h/mL
concentration at 12 h [23]: 100 ng/mL
IC50 [26]: 17 nM
SMILES: CCN(CC)c1ncc(N(CC)S(=O)(=O)c2ccc(Cl)cc2)c(N[C@@H](Cc2ccc(OC(=O)N3CCCC3)cc2)C(=O)O)n1

AUC [6]: 153000 ng·h/mL
bioavailability [9]: 33%
AUC [19]: 51000 ng·h/mL
concentration at 12 h [23]: 330 ng/mL
IC50 [26]: 19 nM
SMILES: CCN(CC)c1ncc(N(C)S(=O)(=O)c2ccc(Cl)cc2)c(N[C@@H](Cc2ccc(OC(=O)N3CCCC3)cc2)C(=O)O)n1

SMILES: CN(C)C(=O)Oc1ccc(C[C@H](NC(=O)[C@H]2N(S(=O)(=O)c3cnn(C)c3)CSC2(C)C)C(=O)O)cc1
IC50 [26]: 2 nM

AUC [6]: 173000 ng·h/mL
bioavailability [9]: 43%
AUC [19]: 74000 ng·h/mL
concentration at 12 h [23]: 450 ng/mL
IC50 [26]: 6 nM
SMILES: CCN(CC)c1ncc(N(C)S(=O)(=O)c2ccc(C)cc2)c(N[C@@H](Cc2ccc(OC(=O)N3CCCC3)cc2)C(=O)O)n1

SMILES: CCN(CC)c1ncc(N(C)S(=O)(=O)c2ccc(Cl)cc2)c(N[C@@H](Cc2ccc(OC(=O)N(C)C)cc2)C(=O)O)n1
AUC [6]: 32000 ng·h/mL
bioavailability [9]: 73%
AUC [19]: 23000 ng·h/mL
concentration at 12 h [23]: 130 ng/mL
IC50 [26]: 3 nM

SMILES: CCN(CC)c1ncc(N(CC)S(=O)(=O)c2ccc(F)c(F)c2)c(N[C@@H](Cc2ccc(OC(=O)N(C)C)cc2)C(=O)O)n1
AUC [6]: 17000 ng·h/mL
bioavailability [9]: 24%
AUC [19]: 4200 ng·h/mL
concentration at 12 h [23]: 8 ng/mL
IC50 [26]: 4 nM

SMILES: CCN(CC)c1ncc(N(C)S(=O)(=O)c2ccc(C)cc2)c(N[C@@H](Cc2ccc(OC(=O)N(C)C)cc2)C(=O)O)n1
AUC [6]: 41000 ng·h/mL
bioavailability [9]: 15%
AUC [19]: 6000 ng·h/mL
concentration at 6 h [27]: 100 ng/mL
IC50 [26]: 2 nM
